Source: PubChem
SUMO1-SIM PPI = SUMO1-SIM interaction modulation. P63165. SUMO1 binding to a labelled peptide, TR-FRET, 1 h. inhibition, % at 20 µM. hit rate 0.33% among 360,000. AID 602429; in the data active means inhibition above about 37%
Target sequence (P63165 whole entry, looked up): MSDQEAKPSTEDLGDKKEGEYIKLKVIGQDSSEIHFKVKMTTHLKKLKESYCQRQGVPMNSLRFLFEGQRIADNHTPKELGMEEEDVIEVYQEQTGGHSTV
DNMT1 block = blocks human DNA methyltransferase DNMT1; P26358; DNMT1 molecular beacon, Hinp1I cleavage, fluorescence; inhibition (reported as % activation of signal), % at 10 µM; hit rate 0.83% among 360,000; in the data active means inhibition above about 50%
LMPTP inh = blocks human LMPTP phosphatase | P24666 | recombinant LMPTP-A, OMFP fluorogenic substrate, fluorescence intensity | inhibition, % at 20 µM | hit rate 0.22% among 360,000 | AID 651560;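 active means compounds that cut the enzyme signal by at least half of the control window in the single-dose screen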
Target sequence (P24666 whole entry, looked up): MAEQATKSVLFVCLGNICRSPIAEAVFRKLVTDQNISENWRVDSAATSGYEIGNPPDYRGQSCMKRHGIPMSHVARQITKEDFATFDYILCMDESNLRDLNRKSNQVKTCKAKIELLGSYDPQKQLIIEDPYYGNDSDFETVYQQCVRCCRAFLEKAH
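Test system – LMPTP-A phosphatase enzyme · Quantity – 0.625 nM LMPTP-A final · Reagent – OMFP substrate, 400 µM final · Dosing – one test concentration per compound, 20 µM, with 3% DMSO overall · Timing – 50 min enzyme reaction at room temperature, protected from light · Detection – fluorescence intensity · Controls – substrate-only low control, DMSO enzyme-plus-substrate high control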
STEP inh = STEP (human) phosphatase inhibition; P54829; recombinant STEP, OMFP fluorogenic substrate, fluorescence; inhibition, % at 20 µM; hit rate 0.25% among 360,000; AID 588621;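 active means inhibition at 20 µM, scaled per plate between control wells, above about 37%, limit read from the data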
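System: STEP phosphatase, cell-free reaction; Buffer or medium: Bis-Tris pH 6.0 buffer with DTT, detergent; Incubation: 20 min at room temperature, dark; Measured by: fluorescence, 480/540 nm.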
Scp-1 inhibitor = blocks human Scp-1 phosphatase activity | hit rate 0.88% among 340,000 | Recombinant Scp1, phosphopeptide, malachite green phosphate absorbance | Q9GZU7 | inhibition, % at 20 µM | AID 493091;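 active means inhibition above about 50% at 20 µM, limit read from the data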
Target sequence (Q9GZU7 76-261 limits assumed): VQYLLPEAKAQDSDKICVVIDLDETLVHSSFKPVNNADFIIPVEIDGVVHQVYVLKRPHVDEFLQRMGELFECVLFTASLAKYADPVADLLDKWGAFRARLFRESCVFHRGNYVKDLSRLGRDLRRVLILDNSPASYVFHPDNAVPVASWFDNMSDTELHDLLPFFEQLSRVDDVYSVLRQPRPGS
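Test system: SCP-1 catalytic domain; Buffer or medium: Acidic Tris acetate buffer with magnesium and detergent; Also added: Phosphorylated 17-residue peptide substrate; Compound: single 20 µM dose, 1% DMSO; Schedule: enzyme reaction 45 min at room temperature, colour 5 min, stabilisation 30 min; Signal: Phosphate-binding colour reagent, absorbance read at 630 nm.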
Scp1 confirm = Scp-1 (human) inhibition, single-dose confirmed; AID 540281; hit rate 61% among 2,500; inhibition, % at 20 µM; recombinant SCP-1 catalytic domain, phosphate release, malachite green absorbance; shares compounds with Scp-1 inhibitor
MG interference = counter-screen for Scp-1 inhibitors: colorimetric interference | shares compounds with Scp-1 inhibitor | Colorimetric interference counterscreen, malachite green absorbance 630 nm | apparent inhibition (interference), % at 20 µM | 2,500 tested, under 10 active | AID 540313;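 further: compounds added after enzyme reaction finished so only phosphate colour detection is probed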
Scp1 DSF = binds human Scp-1, shifting its melting temperature | hit rate 25% among 1,500 | Recombinant SCP1, Sypro Orange thermal shift Tm | shares compounds with Scp-1 inhibitor | thermal shift relative to vanadate control, % at 40 µM;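 active means substances whose mean melting-temperature shift, as a percentage of the reference inhibitor's shift, reaches about 5.3%, limit read from the data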
Numbers stand for hits; n = inactive; x = no result given. Compounds with a hit are over-represented: about 1.8% of the library has one in this group of screens.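 How the source made its calls, unless noted: active means inhibition of at least 30% at 20 µM; inactive means the rest.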

SMILES	SUMO1-SIM PPI	DNMT1 block	LMPTP inh	STEP inh	Scp-1 inhibitor	Scp1 confirm	MG interference	others
Nn1c(CSc2nc3ccccc3o2)nnc1CSc1nc2ccccc2o1	n	n	n	n	n	x	x
CN(C(=O)c1ccc(NC(=O)Cc2cccc(NC(=O)C3CCCN(C(=O)C4CCCC4)C3)c2)cc1)C1CCCC1 (configuration not stated)	n	n	n	n	n	x	x
CS(=O)(=O)c1ccc2sc(NC(=O)c3cc4ccccc4o3)nc2c1	n	n	n	n	69	n	n
CCOc1ccc(C(=O)COC(=O)c2cc(=O)[nH]c3ccccc23)cc1	n	n	n	n	n	x	x
CCc1nnc(NS(=O)(=O)c2ccc(Nc3ccc4nonc4c3[N+](=O)[O-])cc2)s1	n	n	n	n	n	x	x
C/C=C/C=C/C(=O)N1CC2(CC(c3cccc(NC(=O)/C=C/C)c3)=NO2)C[C@@H]1C(N)=O (some centres not stated)	n	n	n	n	56	n	n
COc1cc(CC2COC(c3ccc(O)c(OC)c3)C2COC(C)=O)ccc1O (configuration not stated)	n	63.2	n	n	85.3	61.1	n	Scp1 DSF=n
O=C(NNS(=O)(=O)c1ccccc1)c1cc2cc3ccccc3nc2s1	n	n	n	n	n	x	x
Cc1cc(C)c(S(=O)(=O)N2CCCCC2CCNC(=O)C(=O)NCCN2CCOCC2)c(C)c1 (configuration not stated)	n	n	n	n	n	x	x
CC(OC(=O)c1cccc(-n2cnnn2)c1)C(=O)c1ccccc1 (configuration not stated)	n	n	n	n	n	x	x
COc1ccccc1N1CCN(CCS(=O)(=O)c2cc(Cl)ccc2Cl)CC1	n	n	n	n	x	x	x
CCOc1ccccc1NC(=O)C(OC(=O)C1CC1)c1ccccc1 (configuration not stated)	n	n	n	n	n	x	x
CCOC(=O)CC1(C)OCC(C[N+]2(C)CCCCC2)O1 (configuration not stated)	n	n	n	n	93	93	n	Scp1 DSF=n
COc1ccccc1NC(=O)C(=N\O)/C(C)=N/O	n	n	n	n	75	30	n	Scp1 DSF=n
O=C(COc1ccccc1)NCc1ccco1	n	n	n	n	n	x	x
CC(=O)c1ccc(NC(=O)CSc2nnc(-c3ccco3)c(-c3ccco3)n2)cc1	43	n	54	n	83	58	n	Scp1 DSF=9.4
Cc1ccc(CN2CC(N3CCN(C)CC3)CS2(=O)=O)cc1 (configuration not stated)	n	n	n	n	x	x	x
Cc1[nH]c(=O)c(C#N)c(C)c1CCC(=O)Nc1cc(S(C)(=O)=O)ccc1Cl	n	n	n	n	58	n	n
Cc1cccc(Nc2ccccc2C(=O)OCC(=O)NCc2ccco2)c1C	n	n	n	n	n	x	x
CCCNC(=O)CN1C(=O)NC(CCc2ccccc2)C1=O (configuration not stated)	n	n	n	n	n	x	x
C=CCNc1nc(C(=O)OCC(=O)Nc2ccc(S(N)(=O)=O)cc2)cs1	n	n	n	n	58.2	65.4	n	Scp1 DSF=n
CC#CC#Cc1cccc(=O)o1	n	56.5	n	n	53.8	41.9	n	Scp1 DSF=n
COc1ccccc1C(=O)NCC(=O)OC(C)C(=O)N1CCOCC1 (configuration not stated)	n	n	n	n	60.3	n	n
CC1C=CC(C)C(C(=O)c2ccccc2)C1C(=O)c1ccccc1 (configuration not stated)	n	n	n	n	x	x	x
COc1ccccc1NC(=O)NCCN1CCNC1=O	n	n	n	n	n	n	n
SMILES	SUMO1-SIM PPI	DNMT1 block	LMPTP inh	STEP inh	Scp-1 inhibitor	Scp1 confirm	MG interference	others
COc1ccc(NC(=O)CCCN2C(=O)/C(=C\c3ccco3)SC2=S)cc1	n	n	n	n	n	x	x
O=C(NCCc1ccccc1)C1Cc2c(-c3ccccc3Oc3ccccc3)ccnc2O1 (configuration not stated)	n	n	n	n	x	x	x
Cc1cc(C)c2c(N)c(C(=O)c3ccc(Cl)c(Cl)c3)sc2n1	n	n	62	n	80	n	n
COc1ccc(CN2CCC[C@]3(N[C@H](c4ccccc4)[C@@H]4C(=O)N(C)C(=O)[C@@H]43)C2=O)cc1	n	n	n	n	x	x	x
CCOc1ccc(/C=C2\SC(=S)N(CCC(=O)Nc3ccccc3C(=O)O)C2=O)cc1	n	n	n	n	64	44	n	Scp1 DSF=18
NC(=O)C[n+]1cccc(C(=O)Nc2ccccc2)c1	n	n	n	n	90	n	n
CCC1SC(=Nc2cccc(C)c2)NC1=O (configuration not stated)	n	n	n	n	n	x	x
CC(=O)Nc1ccc(S(=O)(=O)N(C)CC(=O)OCC(=O)N2CCCCCC2)cc1	n	n	n	n	n	x	x
Cc1cccc(C)c1NC(=O)CSc1nnc(NC(=O)c2ccccc2C(=O)O)s1	n	n	n	n	65	n	n
O=C(O)CCCCCn1c(O)c(C=C2N=c3ccccc3=N2)sc1=S	n	n	n	n	74.3	90.5	n	Scp1 DSF=10.1
O=C1CCCN1CCCNS(=O)(=O)c1ccc(F)cc1F	n	n	n	n	n	n	n
COc1ccc(CC(=O)Nc2nccs2)cc1OC	n	n	n	n	n	x	x
CCOC(=O)NN1C(=O)c2ccccc2NC1(C)C	n	n	n	n	72.4	n	n
CCOc1ncccc1C(=O)N(C)CC(=O)Nc1ccccc1SC	n	n	n	n	60	n	n
CNC(=O)C1CC(=O)N(c2ccc(OCC(=O)Nc3ccccc3)cc2)C1 (configuration not stated)	n	n	n	n	n	x	x
CC(C)Cc1nnc(NC(=O)CCC(=O)N2CCCCC2)s1	n	n	n	n	n	x	x
Cc1cc(C)c(C(=O)COC(=O)Cn2cnnn2)cc1C	n	n	n	n	n	x	x
NC1=NC(=O)/C(=C/c2ccccc2OS(=O)(=O)c2ccccc2)S1	n	n	n	n	n	x	x
Cc1nc(NC(=O)c2ccccc2)sc1-c1cc(C(=O)NCCO)nn1Cc1ccccc1	n	x	n	x	x	x	x
COc1ccc(CNC(=O)CSc2nnc3c(n2)[nH]c2ccc(OC)cc23)cc1	n	n	n	n	65	70	n	Scp1 DSF=n
COc1ccc(S(=O)(=O)N2CCCCCC2)cc1C(=O)N(C)CC(=O)Nc1ccccc1C(F)(F)F	n	n	n	n	n	x	x
